The source made the active and inactive calls. The rule behind the calls is not given here. Bounds are passed on as bounds.

Data on 27 compounds can be found in ChEMBL document CHEMBL1149485, “Structure-activity relationships of uridine 5'-diphosphate analogues at the human P2Y6 receptor” (J Med Chem, 2006).

Holding throughout (type): functional, cell-based
The target in assay [1] is T1, P2Y purinoceptor 6 (Homo sapiens, UniProt Q15077). The assay is described as follows: Agonist activity at human recombinant P2Y6 receptor expressed in 1321N1 cells assessed as PLC-mediated [3H]IP production. A digest of the protocol: (§1)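 Stable 1321N1 astrocytoma line expressing human P2Y6, grown to confluence and labelled 12 h in serum-free, inositol-free DMEM with 0.4 μCi myo-[3H]inositol. Agonists were added in Hepes pH 7.3 with LiCl for 20 min at 37 °C. The reaction was stopped with ice-cold 50 mM formic acid, neutralised with NH4OH, and [3H]inositol phosphates separated on Dowex AG 1-X8. EC50 came from four-parameter logistic fits; ratio to UDP EC50. Triplicates, ≥3 experiments.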

Assay [2] has as its target T2, P2Y purinoceptor 4 (Homo sapiens, UniProt P51582). The assay is described as follows: Agonist activity at human recombinant P2Y4 receptor expressed in 1321N1 cells assessed as PLC-mediated [3H]IP production relative to UTP.
Assay [3] addresses T3, P2Y purinoceptor 2 (Homo sapiens, UniProt P41231). The assay is described as follows: Agonist activity at human recombinant P2Y2 receptor expressed in 1321N1 cells assessed as PLC-mediated [3H]IP production relative to UTP.
Assay [4] deals with T1, P2Y purinoceptor 6. The assay is described as follows: Agonist activity at human recombinant P2Y6 receptor expressed in 1321N1 cells assessed as PLC-mediated [3H]IP production relative to UDP. The method in brief: as §1
The target of assay [5] is T3, P2Y purinoceptor 2. The assay is described as follows: Agonist activity at human recombinant P2Y2 receptor expressed in 1321N1 cells assessed as PLC-mediated [3H]IP production.
Assay [6] deals with T2, P2Y purinoceptor 4. As to the kind of experiment: Agonist activity at human recombinant P2Y4 receptor expressed in 1321N1 cells assessed as PLC-mediated [3H]IP production.
In assay [7] the target is T2, P2Y purinoceptor 4. The assay is described as follows: Agonist activity at human recombinant P2Y4 receptor expressed in 1321N1 cells assessed as PLC-mediated [3H]IP production relative to UTP at 10 uM.
In assay [8] the target is T1, P2Y purinoceptor 6. As to the kind of experiment: Agonist activity at human recombinant P2Y6 receptor expressed in 1321N1 cells assessed as PLC-mediated [3H]IP production at 10 uM realtive to UDP. A digest of the protocol:
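Human P2Y6 in 1321N1 cells prelabelled with myo-[3H]inositol, then exposed to agonist at 10 μM in Hepes pH 7.3 with LiCl for 20 min at 37 °C. [3H]inositol phosphates were isolated by Dowex anion exchange. Response is expressed as % of the effect of a maximally effective UDP concentration in the same experiment.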

T1 sequence (Q15077 whole entry): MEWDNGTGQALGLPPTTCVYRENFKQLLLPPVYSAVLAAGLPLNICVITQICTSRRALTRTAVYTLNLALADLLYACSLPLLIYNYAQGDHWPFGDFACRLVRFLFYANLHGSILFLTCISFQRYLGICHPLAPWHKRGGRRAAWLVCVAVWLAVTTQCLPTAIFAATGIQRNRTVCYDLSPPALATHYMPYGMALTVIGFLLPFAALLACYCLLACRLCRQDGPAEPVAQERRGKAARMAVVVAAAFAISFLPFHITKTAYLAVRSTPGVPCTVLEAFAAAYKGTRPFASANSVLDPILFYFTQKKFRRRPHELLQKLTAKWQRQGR
T2 sequence (P51582 whole entry): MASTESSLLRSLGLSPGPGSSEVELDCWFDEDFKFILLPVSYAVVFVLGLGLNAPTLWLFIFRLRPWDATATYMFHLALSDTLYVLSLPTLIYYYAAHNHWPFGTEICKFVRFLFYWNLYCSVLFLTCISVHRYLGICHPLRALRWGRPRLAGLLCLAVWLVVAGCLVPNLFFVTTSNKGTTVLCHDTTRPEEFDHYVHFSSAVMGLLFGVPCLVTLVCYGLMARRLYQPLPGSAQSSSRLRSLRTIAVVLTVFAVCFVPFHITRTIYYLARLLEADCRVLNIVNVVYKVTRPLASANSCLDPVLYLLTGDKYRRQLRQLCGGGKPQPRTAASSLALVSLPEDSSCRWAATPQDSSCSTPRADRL
T3 sequence (P41231 whole entry): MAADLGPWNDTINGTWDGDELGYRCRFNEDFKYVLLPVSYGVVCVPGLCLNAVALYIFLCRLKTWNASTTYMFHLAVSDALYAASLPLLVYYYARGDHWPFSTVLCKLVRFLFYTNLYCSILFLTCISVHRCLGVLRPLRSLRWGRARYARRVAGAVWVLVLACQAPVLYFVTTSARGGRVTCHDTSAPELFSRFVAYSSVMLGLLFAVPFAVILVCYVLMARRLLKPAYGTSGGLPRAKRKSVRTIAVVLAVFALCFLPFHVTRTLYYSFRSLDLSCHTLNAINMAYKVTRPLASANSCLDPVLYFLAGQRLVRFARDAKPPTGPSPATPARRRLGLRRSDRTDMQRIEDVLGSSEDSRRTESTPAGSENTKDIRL

Broadly, the EC50 is the concentration that produces a half-maximal response. Turning to `O=c1ccn([C@@H]2O[C@@]3(COP(=O)(O)OP(=O)(O)O)C[C@H]3[C@H]2O)c(=O)[nH]1`, the EC50 on P2Y purinoceptor 6 [1] is 3500 nM.
Take `O=C(O)CCCSc1ccn([C@@H]2O[C@H](COP(=O)(O)OP(=O)(O)O)[C@@H](O)[C@H]2O)c(=O)n1`: the EC50 on P2Y purinoceptor 6 [1] is 8800 nM.
On to `O=c1ccn([C@@H]2O[C@H](COP(=O)(O)OP(=O)(O)O)[C@@H](O)[C@@H]2F)c(=O)[nH]1`, for which the Ratio EC50 came out at 7.1 on P2Y purinoceptor 4 [2], 11 at P2Y purinoceptor 2 [3] and 420 on P2Y purinoceptor 6 [4]. The EC50 on P2Y purinoceptor 6 [1] came out at 5500 nM.
In the case of `O=c1ccn([C@@H]2O[C@H](COP(=O)(O)OP(=O)(O)O)C[C@H]2O)c(=O)[nH]1`, the Ratio EC50 at P2Y purinoceptor 4 [2] was determined as 42; on P2Y purinoceptor 2 [3], 17; at P2Y purinoceptor 6 [4], 190. The figures for the EC50 at P2Y purinoceptor 2 [5], on P2Y purinoceptor 6 [1] and on P2Y purinoceptor 4 [6] were 810 nM, 2500 nM and 3100 nM, respectively.
For `N[C@@H]1[C@H](O)[C@@H](COP(=O)(O)OP(=O)(O)O)O[C@H]1n1ccc(=O)[nH]c1=O`, the Ratio EC50 on P2Y purinoceptor 4 [2] came out at 16; at P2Y purinoceptor 2 [3] it was 1.3; on P2Y purinoceptor 6 [4], 300. Also, the EC50 at P2Y purinoceptor 6 [1] is 3900 nM.
In the case of `NC(=O)CSc1ccn([C@@H]2O[C@H](COP(=O)(O)OP(=O)(O)O)[C@@H](O)[C@H]2O)c(=O)n1`, the EC50 at P2Y purinoceptor 6 [1] amounted to 18000 nM.
The same measure, in the same setting: the value for `O=c1ccn([C@@H]2O[C@H](COP(=O)(O)OP(=O)(O)O)[C@@H](O)[C@H]2O)c(=O)[nH]1` [URIDINE_DIPHOSPHATE] was 13 nM.
Regarding `Nc1ccn([C@@H]2O[C@H](COP(=O)(O)OP(=O)(O)O)[C@@H](O)[C@H]2O)c(=O)n1`, the outcome on P2Y purinoceptor 4 [7] was inactive. In addition, the EC50 on P2Y purinoceptor 6 [1] came out at 88000 nM. Moreover, the results for the Ratio EC50 on P2Y purinoceptor 2 [3] and on P2Y purinoceptor 6 [4] were 110 and 1000, respectively.
On to `O=c1nc(SCc2ccccc2)ccn1[C@@H]1O[C@H](COP(=O)(O)OP(=O)(O)O)[C@@H](O)[C@H]1O`, for which the EC50 on P2Y purinoceptor 6 [1] came to 800 nM.
The same measure, in the same setting: next, `C=CCSc1ccn([C@@H]2O[C@H](COP(=O)(O)OP(=O)(O)O)[C@@H](O)[C@H]2O)c(=O)n1`: 560 nM.
Turning to `O=c1nc(SCc2ccccc2)ccn1[C@@H]1O[C@H](COP(=O)(O)OP(=O)(O)OC[C@H]2O[C@@H](n3ccc(SCc4ccccc4)nc3=O)[C@H](O)[C@@H]2O)[C@@H](O)[C@H]1O`, at P2Y purinoceptor 6 [8], the Efficacy was < 50%.
Turning to `O=C(O)CSc1ccn([C@@H]2O[C@H](COP(=O)(O)OP(=O)(O)O)[C@@H](O)[C@H]2O)c(=O)n1`, the EC50 at P2Y purinoceptor 6 [1] amounted to 1700 nM.
For the compound `CSc1ccn([C@@H]2O[C@H](COP(=O)(O)OP(=O)(O)O)[C@@H](O)[C@H]2O)c(=O)n1`, on P2Y purinoceptor 6 [1], the EC50 turned out to be 2300 nM.
For `Cn1c(=O)ccn([C@@H]2O[C@H](COP(=O)(O)OP(=O)(O)O)[C@@H](O)[C@H]2O)c1=O`, the Ratio EC50 was 47 on P2Y purinoceptor 4 [2], 24 on P2Y purinoceptor 2 [3] and 250 at P2Y purinoceptor 6 [4]. Also, the 50% effective concentration (EC50) on P2Y purinoceptor 6 [1] stood at 3300 nM.
Regarding `O=c1ccn([C@@H]2C3C[C@@]3(COP(=O)(O)OP(=O)(O)O)[C@@H](O)[C@H]2O)c(=O)[nH]1` (some centres undefined), the figures for the Ratio EC50 at P2Y purinoceptor 4 [2], at P2Y purinoceptor 2 [3] and at P2Y purinoceptor 6 [4] were 1.7, 2 and > 7000, respectively.
Turning to `O=c1ccn([C@]23CC2[C@H](COP(=O)(O)OP(=O)(O)O)[C@@H](O)C3)c(=O)[nH]1` (some centres undefined), the 50% effective concentration (EC50) at P2Y purinoceptor 6 [1] turned out to be 230 nM.
`[N-]=[N+]=N[C@@H]1[C@H](O)[C@@H](COP(=O)(O)OP(=O)(O)O)O[C@H]1n1ccc(=O)[nH]c1=O`: the Ratio EC50 came to 15 at P2Y purinoceptor 4 [2], 100 at P2Y purinoceptor 2 [3] and 120 on P2Y purinoceptor 6 [4]. Further, the EC50 on P2Y purinoceptor 6 [1] was 1500 nM.
`CCSc1ccn([C@@H]2O[C@H](COP(=O)(O)OP(=O)(O)O)[C@@H](O)[C@H]2O)c(=O)n1`: the half-maximal effective concentration (EC50) on P2Y purinoceptor 6 [1] was determined as 280 nM.
The same measure, in the same setting: next, `O=C(O)CCSc1ccn([C@@H]2O[C@H](COP(=O)(O)OP(=O)(O)O)[C@@H](O)[C@H]2O)c(=O)n1`: 1100 nM.
Consider `Nc1ncnc2c1ncn2[C@@H]1O[C@H](COP(=O)(O)OP(=O)(O)O)[C@@H](O)[C@H]1O` [ADENOSINE DIPHOSPHATE], for which the outcome at P2Y purinoceptor 4 [7] was inactive. The EC50 on P2Y purinoceptor 6 [1] came to 65000 nM. Besides, the results for the Ratio EC50 at P2Y purinoceptor 2 [3] and on P2Y purinoceptor 6 [4] were 1.7 and > 7000, respectively.
In the case of `Nc1nc2c(ncn2[C@@H]2O[C@H](COP(=O)(O)OP(=O)(O)O)[C@@H](O)[C@H]2O)c(=O)[nH]1`, the Ratio EC50 on P2Y purinoceptor 4 [2] was 90; at P2Y purinoceptor 2 [3], 54; at P2Y purinoceptor 6 [4], 500. The EC50 at P2Y purinoceptor 6 [1] came out at 45000 nM.
`O=c1[nH]c(=O)n([C@@H]2O[C@H](COP(=O)(O)OP(=O)(O)O)[C@@H](O)[C@H]2O)cc1I`: the Ratio EC50 was found to be 55 on P2Y purinoceptor 4 [2], 17 at P2Y purinoceptor 2 [3] and 1.1 on P2Y purinoceptor 6 [4]. At P2Y purinoceptor 6 [1], the EC50 stood at 15 nM.
In the same order, the values of `O=c1ccn([C@@H]2O[C@H](COP(=O)(O)OP(=O)(O)O)[C@@H](O)[C@H]2O)c(=S)[nH]1` are 4.8, 0.71, 4 and 60 nM.
As for `O=c1ccn([C@@H]2O[C@H](COP(=O)(O)OP(=O)(O)OC[C@H]3O[C@@H](n4ccc(=O)[nH]c4=O)[C@H](O)[C@@H]3O)[C@@H](O)[C@H]2O)c(=O)[nH]1`, on P2Y purinoceptor 6 [1], the 50% effective concentration (EC50) is 2300 nM.
Same read-out and setting: the value for `CCCCCCSc1ccn([C@@H]2O[C@H](COP(=O)(O)OP(=O)(O)O)[C@@H](O)[C@H]2O)c(=O)n1` was 4900 nM.
As for `O=c1[nH]c(=S)ccn1[C@@H]1O[C@H](COP(=O)(O)OP(=O)(O)O)[C@@H](O)[C@H]1O`, the Ratio EC50 at P2Y purinoceptor 4 [2] came to 0.32; at P2Y purinoceptor 2 [3], 0.53; on P2Y purinoceptor 6 [4] it was 6. Besides, at P2Y purinoceptor 6 [1], the half-maximal effective concentration (EC50) stood at 80 nM.
For the compound `CCSc1ccn([C@@H]2O[C@H](COP(=O)(O)OP(=O)(O)OC[C@H]3O[C@@H](n4ccc(SCC)nc4=O)[C@H](O)[C@@H]3O)[C@@H](O)[C@H]2O)c(=O)n1`, the Efficacy on P2Y purinoceptor 6 [8] was < 50%.
